Results from different studies.
Lines come from different studies, so protocols differ.
Target: Dual specificity protein kinase CLK1 (CLK1, Homo sapiens, UniProt P49759)
Technique: competition with immobilised ligand

O=C(c1ccc(Nc2ncc(Cl)c(-c3cc4ccccc4s3)n2)cc1)N1CCC(N2CCCC2)CC1 — remaining binding (binding; 1 µM): 3%
C[C@@H](c1ccc(-n2cnc3c(N)ncnc32)cc1)N1CCc2nn(C)c(Cc3ccccc3)c2C1=O — remaining binding (binding; 0.1 µM): 67%
CNC(=O)c1ccccc1Nc1cc(Nc2ccc(N3CCOCC3)cc2OC)ncc1C(F)(F)F — remaining binding (binding; 1 µM): < 10%
CN([C@@H]1CCc2c(CC(=O)O)c3cc(S(C)(=O)=O)ccc3n2C1)S(=O)(=O)c1ccc(F)cc1 — remaining binding (cell-free assay; 1 µM): 100%
c1cncc(-c2cccc(Nc3nccc(NC4CCCCC4)n3)c2)c1 — remaining binding (binding; 10 µM): 1.1%
CNC(=O)[C@@H]1CC[C@@H](n2c(-c3ccc4cnccc4c3)nc3ccc(C(=O)NCc4cccc(C(N)=O)c4)cc32)C1 — remaining binding (binding; 1 µM): 98%
Cc1c(C(=O)O)cc(-c2ccc(C3CCNCC3)cc2)c2ccc(-c3ccc(C(F)(F)F)cc3)cc12 — remaining binding (binding; 1 µM): 100%
CN(CCCC(F)(F)F)c1nccc(-c2cnn3ncccc23)n1 — remaining binding (binding; 1 µM): 43%
FC(F)(F)Oc1cccc(-c2cnc3ccc(-c4ccncc4)nn23)c1 — remaining binding (cell-free assay; 5 µM): 0.7%
O=C(NCCCN1CCOCC1)c1ccc(Nc2ncc(Cl)c(-c3ccc(Cl)s3)n2)cc1 — remaining binding (binding; 1 µM): 3.6%
CS(=O)(=O)N1CCCC(NC(=O)[C@H](CCC2CCCCC2)NC(=O)c2ccc(CNc3ncnc4c3nnn4-c3ccccc3)cc2)C1 (some centres unmarked) — remaining binding (cell-free assay; 0.1 µM): 87%
O=C(NCCCN1CCOCC1)c1ccc(Nc2nccc(-c3cc4ccccc4s3)n2)cc1 — remaining binding (binding; 1 µM): 12%
O=C(NCC1CCOCC1)c1n[nH]cc1NC(=O)c1c(F)cccc1F — remaining binding (binding; 1 µM): 30%
Cc1cc(C)c(-n2ccn3nc(-c4cccnc4)cc23)cc1NC(=O)c1cc(C#N)cc(S(F)(F)(F)(F)F)c1 — remaining binding (cell-free assay; 0.1 µM): 96.2%
